The target of series [1] is T1, Broad substrate specificity ATP-binding cassette transporter ABCG2 (Homo sapiens, UniProt Q9UNQ0).
T1 sequence (Q9UNQ0 whole entry): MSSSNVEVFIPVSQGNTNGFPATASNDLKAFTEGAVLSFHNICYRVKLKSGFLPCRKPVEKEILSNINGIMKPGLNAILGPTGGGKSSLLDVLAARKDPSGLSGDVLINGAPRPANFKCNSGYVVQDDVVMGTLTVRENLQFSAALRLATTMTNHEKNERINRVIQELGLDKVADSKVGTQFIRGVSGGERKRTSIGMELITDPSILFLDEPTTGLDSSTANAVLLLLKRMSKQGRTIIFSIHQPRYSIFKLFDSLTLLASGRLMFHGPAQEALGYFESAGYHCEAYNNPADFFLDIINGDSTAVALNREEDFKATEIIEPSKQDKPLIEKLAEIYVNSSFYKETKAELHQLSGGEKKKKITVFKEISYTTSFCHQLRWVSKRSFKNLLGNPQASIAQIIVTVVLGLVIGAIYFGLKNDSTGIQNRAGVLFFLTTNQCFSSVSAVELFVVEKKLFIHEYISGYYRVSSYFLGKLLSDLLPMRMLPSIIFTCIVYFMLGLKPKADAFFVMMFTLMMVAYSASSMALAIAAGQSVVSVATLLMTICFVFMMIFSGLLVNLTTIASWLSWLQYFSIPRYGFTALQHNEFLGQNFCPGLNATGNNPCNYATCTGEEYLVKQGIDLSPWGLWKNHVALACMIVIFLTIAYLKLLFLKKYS
The series can be described thus: Reversal of ABCG2 (unknown origin)-mediated multidrug resistance in human S1-M1-80 cells assessed as fold-change in topotecan IC50 at 1 uM after 72 hrs by MTT assay relative to topotecan IC50. To be noted: s1-m1-80, 72 h. The series is classed as cell-based. Summed up: (§1)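 MTT readout in S1-M1-80 colon cancer cells (mitoxantrone-selected, held in 80 μM mitoxantrone, then drug-free 7 days before assay). Cells were seeded at 5000/well for 24 h, then given increasing mitoxantrone or topotecan with DMSO or non-toxic modulator for 72 h at 37 °C. IC50 came from fitted dose-response curves (at least three independent experiments). Fold-reversal = IC50 without modulator ÷ IC50 with modulator.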
(In general: Tetrazolium dyes change colour on reduction, which living cells bring about.)

The target of series [2] is T1, Broad substrate specificity ATP-binding cassette transporter ABCG2. The series can be described thus: Reversal of ABCG2 (unknown origin)-mediated multidrug resistance in human S1-M1-80 cells assessed as fold-change in mitoxantrone IC50 at 3 uM after 72 hrs by MTT assay relative to mitoxantrone IC50. Format: cell-based. The conditions noted are these: s1-m1-80, 72 h. An outline of the steps: as §1

Series [3] has as its system NCI-H460. Briefly: Effect on topotecan-induced cytotoxicity against human H460 cells assessed as fold change in topotecan IC50 at 2 uM after 72 hrs by MTT assay relative to topotecan IC50. The series is classed as functional. An outline of the steps:
(§2)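 Parental S1 colon and H460 lung cancer cells were exposed for 72 h to a mitoxantrone or topotecan concentration series, with or without modulator at 0.5–3.0 μM, and read by MTT. Fold-reversal is IC50 without modulator divided by IC50 with modulator, taken from dose-response curves of three independent experiments.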

Series [4] addresses T1, Broad substrate specificity ATP-binding cassette transporter ABCG2. The series can be described thus: Reversal of human ABCG2-mediated multidrug resistance in HEK293/R482 cells assessed as fold-change in topotecan IC50 at 1 uM after 72 hrs by CCK8 relative to topotecan IC50. Format: cell-based. Summed up:
(§3)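 Cells were seeded at 5000/well for 24 h, then given colchicine, etoposide, mitoxantrone or topotecan ± non-toxic modulator (0.5–3.0 μM) for 72 h, with DMSO up to 0.5%. IC50 came from fitted curves (mean ± SD, three experiments). Fold-reversal = IC50 without modulator ÷ IC50 with modulator.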

Series [5] concerns HEK293. The series can be described thus: Effect on Colchicine-induced cytotoxicity against HEK293 cells assessed as fold change in colchicine IC50 at 2 uM after 72 hrs by CCK8 assay relative to colchicine IC50. Format: cell-based. The conditions noted are these: human, hek293, 72 h. An outline of the steps: (§4)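 Reversal assay in parental pcDNA-HEK293 and transfected HEK293 lines (ABCB1 for colchicine, ABCC1 for etoposide, ABCG2 for mitoxantrone/topotecan). Substrate drug series was given with or without nontoxic modulator (0.5, 1.0, 2.0 or 3.0 μM) for 72 h, with a CCK-8 read-out. Fold-reversal is substrate IC50 without modulator divided by IC50 with modulator. Three independent experiments.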

Series [6] relates to S1-M1-80. Briefly: Downregulation of ABCG2 expression in human S1-M1-80 cells at 0.5 to 3 uM incubated for 72 hrs by Western blot analysis. Format: functional, cell-based. An outline of the steps:
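S1-M1–80 and H460-MX20 cells were treated with 0.5–3.0 μM or DMSO vehicle for 72 h, then run on SDS-PAGE and immunoblotted with BXP-21 (1:15000) for ABCG2. α-Tubulin (1:100000) served as loading control, with HRP goat anti-mouse secondary. Bands were quantified as mean ± SEM of three independent experiments.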
For orientation: In western blotting, separated proteins are transferred to a membrane and probed.

Series [7] relates to S1-M1-80. The series can be described thus: Potentiation of topotecan-induced apoptosis in human S1-M1-80 cells harboring ABCG2 (unknown origin) assessed as late apoptotic cells at 10 uM incubated for 48 hrs by annexin V/propidium iodide staining based flow cytometry (reference value: 6%). The series is classed as functional.
Series [8] deals with GES1. Briefly: Cytotoxicity against human GES-1 cells. The series is classed as cell-based.
In series [9] the test system is S1-M1-80. The series can be described thus: Induction of apoptosis in human S1-M1-80 cells harboring ABCG2 (unknown origin) assessed as early apoptotic cells at 10 uM incubated for 48 hrs by annexin V/propidium iodide staining based flow cytometry (reference value: 2.8%). The series is classed as functional.
Series [10] deals with NCI-H460. The series can be described thus: Cytotoxicity against human H460 cells after 72 hrs by MTT assay. The series is classed as functional, cell-based. The conditions noted are these: NCI-H460, 72 h. Summed up:
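Cells seeded at 5000/well, allowed 24 h, then exposed to a concentration series for 72 h at 37 °C in DMSO vehicle (up to 0.5% v/v). HEK293 lines were read with CCK-8 and cancer lines with MTT. IC50 was taken from fitted dose-response curves over at least three independent experiments. Lines were kept drug-free for 7 days before assay.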

For series [11], the system named is S1-M1-80. The series can be described thus: Potentiation of topotecan-induced apoptosis in human S1-M1-80 cells harboring ABCG2 (unknown origin) assessed as early apoptotic cells at 10 uM incubated for 48 hrs by annexin V/propidium iodide staining based flow cytometry (reference value: 3%). Format: functional.
Series [12] deals with HEK293. Briefly: Effect on etoposide-induced cytotoxicity against HEK293 cells assessed as fold change in etoposide IC50 at 2 uM after 72 hrs by CCK8 assay relative to etoposide IC50. Format: cell-based. To be noted: human, hek293, 72 h. An outline of the steps:
as §4

Series [13] deals with T2, ATP-dependent translocase ABCB1 (Homo sapiens, UniProt P08183). Briefly: Reversal of human ABCB1-mediated multidrug resistance in HEK293/MDR19 cells assessed as fold change in colchicine IC50 at 3 uM after 72 hrs by CCK8 relative to colchicine IC50. The series is classed as cell-based. Summed up:
as §3

Series [14] relates to S1. The series can be described thus: Induction of apoptosis in human S1 cells assessed as viable cells at 10 uM incubated for 48 hrs by annexin V/propidium iodide staining based flow cytometry (reference value: 94.1%). The series is classed as functional. The conditions noted are these: S1, 48 h, read-out: Activity. (In general: A flow cytometer gives signals particle by particle.)

For series [15], the target named is T2, ATP-dependent translocase ABCB1. Briefly: Reversal of human ABCB1-mediated multidrug resistance in HEK293/MDR19 cells assessed as fold change in colchicine IC50 at 2 uM after 72 hrs by CCK8 relative to colchicine IC50. The series is classed as cell-based. An outline of the steps:
as §3

The test system of series [16] is S1. The series can be described thus: Effect on mitoxantrone-induced cytotoxicity against human S1 cells assessed as fold change in mitoxantrone IC50 at 0.5 uM after 72 hrs by MTT assay relative to mitoxantrone IC50. The series is classed as functional. An outline of the steps:
as §2

Series [17] concerns HEK293. The series can be described thus: Effect on topotecan-induced cytotoxicity against HEK293 cells assessed as fold change in topotecan IC50 at 2 uM after 72 hrs by CCK8 assay relative to topotecan IC50. Format: cell-based. To be noted: human, hek293, 72 h. Summed up: as §4

Active and inactive are the calls of the source. The calls are words filed in the database; no cut-off is given here.

By IC50 is commonly meant the concentration at which inhibition is half-maximal. Low values mean higher potency, high ones lower potency.

T2 sequence (P08183 whole entry): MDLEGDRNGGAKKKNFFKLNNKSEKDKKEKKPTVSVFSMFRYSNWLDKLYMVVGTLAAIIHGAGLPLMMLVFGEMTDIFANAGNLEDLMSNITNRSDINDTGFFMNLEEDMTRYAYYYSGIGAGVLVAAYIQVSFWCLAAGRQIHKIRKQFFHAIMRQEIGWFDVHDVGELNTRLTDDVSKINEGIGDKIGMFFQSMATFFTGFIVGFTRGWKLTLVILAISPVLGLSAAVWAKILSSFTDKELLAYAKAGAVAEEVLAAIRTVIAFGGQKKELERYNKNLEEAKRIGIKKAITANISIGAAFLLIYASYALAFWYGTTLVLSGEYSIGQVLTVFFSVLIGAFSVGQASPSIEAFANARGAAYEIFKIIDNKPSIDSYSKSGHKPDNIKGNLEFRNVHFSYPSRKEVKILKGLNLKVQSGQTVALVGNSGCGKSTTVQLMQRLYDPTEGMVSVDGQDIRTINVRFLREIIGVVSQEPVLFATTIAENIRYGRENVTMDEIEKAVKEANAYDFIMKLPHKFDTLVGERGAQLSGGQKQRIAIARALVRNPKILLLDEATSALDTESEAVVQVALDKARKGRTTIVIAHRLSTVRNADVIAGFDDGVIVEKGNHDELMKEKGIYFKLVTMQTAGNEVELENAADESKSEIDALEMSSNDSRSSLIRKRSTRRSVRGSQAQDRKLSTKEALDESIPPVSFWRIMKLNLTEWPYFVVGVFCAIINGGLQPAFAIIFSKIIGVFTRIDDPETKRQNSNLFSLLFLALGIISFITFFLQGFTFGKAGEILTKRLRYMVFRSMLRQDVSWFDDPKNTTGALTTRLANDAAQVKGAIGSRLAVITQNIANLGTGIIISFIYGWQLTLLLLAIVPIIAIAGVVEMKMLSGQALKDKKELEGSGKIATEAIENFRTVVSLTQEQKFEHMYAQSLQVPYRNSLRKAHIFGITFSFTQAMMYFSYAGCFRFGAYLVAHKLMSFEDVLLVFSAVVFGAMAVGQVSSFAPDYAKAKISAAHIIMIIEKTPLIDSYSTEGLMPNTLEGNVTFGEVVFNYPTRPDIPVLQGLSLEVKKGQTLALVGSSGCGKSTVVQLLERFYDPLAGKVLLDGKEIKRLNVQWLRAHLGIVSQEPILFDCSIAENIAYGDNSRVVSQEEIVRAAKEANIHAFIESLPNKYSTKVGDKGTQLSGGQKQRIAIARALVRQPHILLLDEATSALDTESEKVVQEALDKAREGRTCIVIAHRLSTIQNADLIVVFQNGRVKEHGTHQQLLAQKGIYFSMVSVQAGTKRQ

As for `C=CC(C)(C)c1cc(/C=C/C(=O)c2ccc(O)cc2)c(OC)cc1O` [LICOAGROCHACONE A], the “fold change (FC)” value is 16.6 in series [1]; 48.1 in [2]; 1.7 in [3]; 3.9 in series [4]; 0.9 in [5]; 0.7 in series [12]. The “fold change (FC)” value in series [13] stood at 0.9; in [15], 0.8; in series [16] it was 1.1; in series [17] it was 1. Besides, the outcome in series [6] was inactive. Besides, the results for the Activity in series [7], in series [9] and in series [11] were 22.5%, 2.5% and 9%, respectively. For the same molecule, the figures for the half-inhibitory concentration (IC50) in [8] and in series [10] were over 180 µM and 10 to 50 µM, respectively. In addition, the viability at 10 µM in series [14] turned out to be 95.4%.

Source of the values: ChEMBL document CHEMBL4627381, “Licochalcone A Selectively Resensitizes ABCG2-Overexpressing Multidrug-Resistant Cancer Cells to Chemotherapeutic Drugs” (J Nat Prod, 2020).
